From ChEMBL document CHEMBL1123066, “N alpha-(diphenoxyphosphoryl)-L-alanyl-L-proline, N alpha-[bis (4-nitrophenoxy)phosphoryl]-L-alanyl-L-proline, and N alpha-[ (2-phenylethyl)phenoxyphosphoryl]-L-alanyl-L-proline: releasers of potent inhibitors of angiotensin converting enzyme at physiological pH and temperature” (J Med Chem, 1985)

Experiments:
[1] = Rate constant was evaluated for the loss of 1 mol of phenol at the pH 7.5 in the presence of Tris buffer; assay type: ADME
In short: (§1)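 Ester hydrolysis at pH 7.5 and 37 °C in 100 mM Tris or phosphate buffer with 300 mM NaCl, no enzyme. Phenol release (about 1 mM ester) followed at 275 nm, Δε 1375 M⁻¹cm⁻¹. 4-Nitrophenol release (about 10 μM ester) followed at 400 nm, Δε 12500 M⁻¹cm⁻¹. Starting concentrations checked by full hydrolysis in 6 N HCl at 110 °C. First-order rate constants and half-times derived.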

[2] = Rate constant was evaluated for the loss of 1 mol of phenol at the pH 7.5 in the presence of phosphate buffer; assay type: ADME; in short: as §1
[3] = Inhibitory potency was evaluated against angiotensin converting enzyme at the pH 7.5; assay type: ADME
[4] = The half-life period was evaluated for the loss of 1 mol of phenol at the pH 7.5 in the presence of phosphate buffer; assay type: ADME; in short: as §1
[5] = target: T1, Angiotensin-converting enzyme (Oryctolagus cuniculus, UniProt P12822); experiment: Inhibition of Angiotensin I converting enzyme from rabbit lungs at pH 7.5
T1 sequence (P12822 whole entry): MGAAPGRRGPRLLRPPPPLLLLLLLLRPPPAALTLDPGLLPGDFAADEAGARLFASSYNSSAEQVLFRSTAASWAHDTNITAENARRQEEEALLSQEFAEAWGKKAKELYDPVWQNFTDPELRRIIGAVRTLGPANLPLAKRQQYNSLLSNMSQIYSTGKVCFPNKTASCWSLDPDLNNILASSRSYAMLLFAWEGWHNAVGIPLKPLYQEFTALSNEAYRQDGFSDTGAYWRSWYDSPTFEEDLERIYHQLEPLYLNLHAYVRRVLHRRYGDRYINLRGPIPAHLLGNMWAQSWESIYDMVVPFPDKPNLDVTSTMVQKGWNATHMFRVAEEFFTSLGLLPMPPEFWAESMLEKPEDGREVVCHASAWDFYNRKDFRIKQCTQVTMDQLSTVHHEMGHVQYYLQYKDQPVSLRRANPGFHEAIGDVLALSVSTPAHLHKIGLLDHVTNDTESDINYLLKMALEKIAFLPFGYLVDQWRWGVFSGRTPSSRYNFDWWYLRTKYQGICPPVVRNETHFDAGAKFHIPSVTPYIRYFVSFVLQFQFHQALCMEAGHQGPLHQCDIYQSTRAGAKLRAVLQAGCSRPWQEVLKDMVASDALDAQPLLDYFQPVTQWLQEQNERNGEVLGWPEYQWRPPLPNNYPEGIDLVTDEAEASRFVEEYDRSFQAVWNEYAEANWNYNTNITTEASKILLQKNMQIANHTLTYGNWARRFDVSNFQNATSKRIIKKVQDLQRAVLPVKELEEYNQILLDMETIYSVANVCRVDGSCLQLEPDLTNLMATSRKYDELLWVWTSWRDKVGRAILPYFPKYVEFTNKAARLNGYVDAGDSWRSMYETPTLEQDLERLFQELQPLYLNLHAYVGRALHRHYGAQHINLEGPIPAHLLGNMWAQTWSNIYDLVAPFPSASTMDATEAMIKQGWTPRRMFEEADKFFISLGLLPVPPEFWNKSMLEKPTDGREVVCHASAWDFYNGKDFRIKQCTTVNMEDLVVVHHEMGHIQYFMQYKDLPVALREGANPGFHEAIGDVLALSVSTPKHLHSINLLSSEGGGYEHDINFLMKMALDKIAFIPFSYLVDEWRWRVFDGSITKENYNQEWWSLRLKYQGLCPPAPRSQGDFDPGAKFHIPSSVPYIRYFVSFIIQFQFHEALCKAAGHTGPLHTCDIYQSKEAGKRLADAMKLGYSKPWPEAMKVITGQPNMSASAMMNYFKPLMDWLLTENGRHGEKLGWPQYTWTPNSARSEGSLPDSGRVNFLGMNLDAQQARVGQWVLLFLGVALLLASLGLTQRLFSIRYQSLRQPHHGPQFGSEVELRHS

[6] = The half-life period was evaluated for the loss of 1 mol of phenol at the pH 7.5 in the presence of Tris buffer; assay type: ADME; in short: as §1
[7] = Half life against hydrolysis at P-N bond; assay type: ADME
In short: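 P–N cleavage measured in pH 7.5 phosphate buffer at 37 °C. Free Ala-Pro primary amine determined by fluorescamine assay over the hydrolysis time course. Observed rate constant and half-time derived.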

[8] = target: T1, Angiotensin-converting enzyme; experiment: Inhibitory constant was evaluated against Angiotensin I converting enzyme from rabbit lungs
[9] = Inhibitory potency was evaluated against angiotensin converting enzyme at the pH 7.5 in the presence of Tris phosphate buffer, 300 mM in NaCl; assay type: ADME
[10] = target: T1, Angiotensin-converting enzyme; experiment: Inhibitory constant was evaluated against Angiotensin I converting enzyme from rabbit lungs at pH 8
[11] = target: T1, Angiotensin-converting enzyme; experiment: Inhibitory constant was evaluated against Angiotensin I converting enzyme from rabbit lungs at pH 8 in TRIS phosphate/borate buffer
[12] = target: T1, Angiotensin-converting enzyme; experiment: Binding affinity against Angiotensin I converting enzyme
[13] = Rate constant was evaluated for the loss of 2 mol of phenol at the pH 7.5 in the presence of Tris buffer; assay type: ADME; in short: as §1
[14] = Rate constant was evaluated for the loss of 2 mol of phenol at the pH 7.5 in the presence of phosphate buffer; assay type: ADME; in short: as §1
[15] = The half-life period was evaluated for the loss of 2 mol of phenol at the pH 7.5 in the presence of Tris buffer; assay type: ADME; in short: as §1
[16] = The half-life period was evaluated for the loss of 2 mol of phenol at the pH 7.5 in the presence of phosphate buffer; assay type: ADME; in short: as §1
[17] = target: T1, Angiotensin-converting enzyme; experiment: Inhibitory activity against Angiotensin I converting enzyme was evaluated

SMILES | Rate constant [1] | Rate constant [2] | half-life [4] | Ki [5] | half-life [6] | other results
C[C@H](NP(=O)(Oc1ccccc1)Oc1ccccc1)C(=O)N1CCC[C@H]1C(=O)O | 0.0013 h⁻¹ | 0.0012 h⁻¹ | 576 h | 42 µM | 528 h | half-life [3]: 384 h
C[C@H](NP(=O)([O-])[O-])C(=O)N1CCC[C@H]1C(=O)[O-].[K+].[K+].[K+] | – | – | – | 0.0014 µM | – | half-life [7]: 2.2 h; IC50 [8]: 0.7 µM
C[C@H](NP(=O)(CCc1ccccc1)Oc1ccccc1)C(=O)N1CCC[C@H]1C(=O)O (stereo partly drawn) | 0.0014 h⁻¹ | 0.001 h⁻¹ | 744 h | 55 µM | 504 h | half-life [9]: 912 h
C[C@H](NP(=O)(O)OCc1ccccc1)C(=O)N1CCC[C@H]1C(=O)O | – | – | – | 0.0012 µM | – | –
C[C@H](NP(=O)(O)Oc1ccccc1)C(=O)N1CCC[C@H]1C(=O)O | – | – | – | 0.008 µM | – | IC50 [10]: 0.9 µM; IC50 [11]: 50000 µM
C[C@H](NP(=O)(O)Oc1ccc([N+](=O)[O-])cc1)C(=O)N1CCC[C@H]1C(=O)O | – | – | – | 0.018 µM | – | Ki [12]: 0.018 µM
C[C@H](NP(=O)(Oc1ccc([N+](=O)[O-])cc1)Oc1ccc([N+](=O)[O-])cc1)C(=O)N1CCC[C@H]1C(=O)O | 0.2 h⁻¹ | 0.34 h⁻¹ | 2 h | 0.8 µM | 3.4 h | Rate constant [13]: 0.025 h⁻¹; Rate constant [14]: 0.031 h⁻¹; half-life [9]: 4 h; half-life [15]: 29 h; half-life [16]: 22 h
C[C@H](NP(=O)(O)CCc1ccccc1)C(=O)N1CCC[C@H]1C(=O)O | – | – | – | 0.0005 µM | – | IC50 [17]: 0.007 µM
